According to ChEMBL document CHEMBL2034874, “5-acetyl-2-arylbenzimidazoles as antiviral agents. Part 4” (Eur J Med Chem, 2012):

Experiments:
[1] = Cytotoxicity against human MT4 cells after 96 hrs by MTT assay; type: cell-based
Procedure, shortened: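 Exponentially growing MT-4 cells seeded at 1×10^5 cells/mL in RPMI-1640 with 10% FBS and incubated with serial compound dilutions at 37 °C and 5% CO2. Viability measured by MTT after 96 h. CC50 by linear regression against untreated controls.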

[2] = test system: Human immunodeficiency virus 1; assay: Antiviral activity against HIV1 3B infected in human MT4 cells assessed as inhibition of virus-induced cytopathogenicity after 4 days by MTT assay; type: functional, organism-based; details: Human immunodeficiency virus 1, 3B, MT4, 96 h
Procedure, shortened: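 MT-4 cells (1×10^4/well) in RPMI with serial compound dilutions, infected with HIV-1 IIIB at 100 CCID50 (m.o.i. 0.01). Viability measured by MTT after 4 days at 37 °C. EC50 for 50% protection from cytopathogenicity obtained by linear regression against untreated controls.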

[3] = Cytotoxicity against MDBK cells after 48 to 96 hrs by MTT assay; type: cell-based, Bos taurus; details: cattle
Procedure, shortened: (§1)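 Mock-infected MDBK (6×10^5 cells/mL, MEM-E with 10% horse serum) or BHK (1×10^6 cells/mL, MEM-E with 10% FBS) cells incubated with serial compound dilutions at 37 °C and 5% CO2. Viability measured by MTT after 48–96 h. CC50 by linear regression against untreated controls.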

[4] = Antiviral activity against BVDV1 NADL ATCC VR-534 infected in MDBK cells assessed as inhibition of virus-induced cytopathogenicity after 3 to 4 days by MTT assay; type: functional, cell-based, Bovine viral diarrhea virus 1-NADL; details: Bovine viral diarrhea virus isolates and strains, ATCC VR-534, MDBK
Procedure, shortened: (§2)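 BHK (5×10^4/well) or MDBK (3×10^4/well) cells grown to confluent monolayers overnight, infected at m.o.i. 0.01 in maintenance MEM-Earl with 0.5% inactivated FBS. Serially diluted compounds added after 1 h. Viability read by MTT after 3–4 days at 37 °C. Values are expressed as % of untreated controls, and EC50 is derived by linear regression. Duplicate samples.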

[5] = Cytotoxicity against BHK21 cells by MTT assay; type: cell-based, Mesocricetus auratus; details: hamster, BHK-21 cells; procedure, shortened: as §1
[6] = test system: Yellow fever virus; assay: Antiviral activity against Yellow fever virus 17D infected in BHK21 cells assessed as inhibition of virus-induced cytopathogenicity after 3 to 4 days by MTT assay; type: functional, cell-based; details: BHK-21
[7] = test system: Mammalian orthoreovirus 1; assay: Antiviral activity against Reovirus 1 3651 ATCC VR-214 infected in BHK21 cells assessed as inhibition of virus-induced cytopathogenicity after 3 to 4 days by MTT assay; type: functional, organism-based; details: Mammalian orthoreovirus 1, 3651 ATCC VR-214, BHK-21; procedure, shortened: as §2
[8] = Cytotoxicity against african green monkey Vero 76 cells after 48 to 96 hrs by MTT assay; type: cell-based; details: chlorocebus sabaeus
[9] = test system: Coxsackievirus B5; assay: Antiviral activity against Coxsackie virus type B5 Ohio-1 ATCC VR-29 infected in african green monkey Vero-76 cells assessed as reduction in viral plaque after 3 days by crystal violet staining; type: functional, organism-based; details: Enterovirus B, Ohio-1 ATCC VR-29, Vero 76, 72 h
Procedure, shortened: (§3)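 Vero-76 monolayers (2×10^5 cells/well) infected for 2 h at 50–100 PFU/well. Unadsorbed virus removed. D-MEM with 1% inactivated FBS, 0.75% methylcellulose and serial compound dilutions added. Incubation at 37 °C for 3 days (CVB-5, HSV-1) or 5 days (RSV). Fixed and stained with 50% ethanol/0.8% crystal violet, then plaques counted. EC50 by linear regression versus untreated controls.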

[10] = test system: Poliovirus 1; assay: Antiviral activity against Polio virus type 1 strain sabin ATCC VR-1562 infected in african green monkey Vero-76 cells assessed as reduction in viral plaque after 2 days by crystal violet staining; type: functional, cell-based, Human poliovirus 1 strain Sabin; details: Enterovirus C, ATCC VR-1562, Vero 76, 48 h
[11] = Antiviral activity against Human respiratory syncytial virus A2 ATCC VR-1540 infected in african green monkey Vero-76 cells assessed as reduction in viral plaque after 5 days by crystal violet staining; type: functional, cell-based; details: ATCC VR-1540, Vero 76, 120 h; procedure, shortened: as §3
[12] = test system: Vesicular stomatitis Indiana virus; assay: Antiviral activity against Vesicular stomatitis virus indiana ATCC VR-1540 infected in african green monkey Vero-76 cells assessed as reduction in viral plaque after 2 days by crystal violet staining; type: functional, organism-based; details: ATCC VR-1540, Vero 76, 48 h
[13] = test system: Vaccinia virus; assay: Antiviral activity against Vaccinia virus Elstree-Lister ATCC VR-1549 infected in african green monkey Vero-76 cells assessed as reduction in viral plaque after 3 days by crystal violet staining; type: functional, organism-based; details: Orthopoxvirus vaccinia, Elstree-Lister ATCC VR-1549, Vero 76, 72 h
[14] = test system: Human alphaherpesvirus 1; assay: Antiviral activity against Herpes simplex virus type 1 KOS ATCC VR-1493 infected in african green monkey Vero-76 cells assessed as reduction in viral plaque after 3 days by crystal violet staining; type: functional, organism-based; details: Human alphaherpesvirus 1, KOS ATCC VR1493, Vero 76, 72 h; procedure, shortened: as §3

Row | SMILES | CC50 at 96 h [1] | EC50 [2] | CC50 [3] | EC50 [4] | CC50 [5] | EC50 [6] | EC50 [7] | CC50 [8] | EC50 [9] | EC50 [10] | EC50 [11] | EC50 [12] | EC50 [13] | EC50 [14]
1 | CC(=O)c1ccc2c(c1)nc(-c1ccc(C(F)(F)F)cc1)n2C1CCCCC1 | 41 µM | > 41 µM | 52 µM | 23 µM | 33 µM | > 33 µM | > 33 µM | 35 µM | > 35 µM | > 35 µM | 20 µM | > 35 µM | > 35 µM | > 35 µM
2 | C/C(=N\NC(N)=S)c1ccc2[nH]c(-c3ccoc3)nc2c1 | 86 µM | > 86 µM | > 100 µM | 8 µM | > 100 µM | > 100 µM | > 100 µM | 100 µM | > 100 µM | 100 µM | > 100 µM | > 100 µM | > 100 µM | > 100 µM
3 | C/C(=N\NC(N)=S)c1ccc2c(c1)nc(-c1ccc(Cl)cc1)n2C1CCCCC1 | 17 µM | ≥ 17 µM | > 100 µM | > 100 µM | > 100 µM | > 100 µM | > 100 µM | > 100 µM | > 100 µM | > 100 µM | > 100 µM | > 100 µM | > 100 µM | > 100 µM
4 | COc1ccc(-c2nc3cc(C(C)=O)ccc3[nH]2)c(OC)c1OC | > 100 µM | > 100 µM | > 100 µM | > 100 µM | > 100 µM | > 100 µM | > 100 µM | > 100 µM | > 100 µM | > 100 µM | > 100 µM | > 100 µM | > 100 µM | > 100 µM
5 | COc1ccc(-c2nc3cc(C(C)O)ccc3[nH]2)cc1 (stereo unspecified) | ≥ 100 µM | > 100 µM | > 100 µM | > 100 µM | > 100 µM | > 100 µM | > 100 µM | > 100 µM | > 100 µM | > 100 µM | > 100 µM | > 100 µM | > 100 µM | > 100 µM
6 | CC(=O)c1ccc2c(c1)nc(-c1ccc(Cl)cc1)n2C1CCCCC1 | 58 µM | > 58 µM | > 100 µM | 23 µM | > 100 µM | > 100 µM | > 100 µM | > 100 µM | > 100 µM | > 100 µM | > 100 µM | > 100 µM | > 100 µM | > 100 µM
7 | COc1ccc(-c2nc3cc(/C(C)=N/O)ccc3[nH]2)c(OC)c1 | ≥ 100 µM | > 100 µM | > 100 µM | 17 µM | > 100 µM | > 100 µM | > 100 µM | > 100 µM | 43 µM | > 100 µM | > 100 µM | > 100 µM | > 100 µM | > 100 µM
8 | COc1ccc(-c2nc3cc(C(C)=O)ccc3n2C2CCCCC2)c(OC)c1 | 21 µM | > 21 µM | 21 µM | > 21 µM | 8.5 µM | > 8.5 µM | > 85 µM | 70 µM | > 70 µM | > 70 µM | > 70 µM | > 70 µM | > 70 µM | > 70 µM
9 | COc1ccc(-c2nc3cc(C(C)O)ccc3[nH]2)c(OC)c1 (stereo unspecified) | ≥ 100 µM | > 100 µM | > 100 µM | > 100 µM | > 100 µM | > 100 µM | > 100 µM | > 100 µM | > 100 µM | > 100 µM | > 100 µM | > 100 µM | > 100 µM | > 100 µM
